The target in experiment [1] is T1, Neuronal acetylcholine receptor; alpha4/beta2 (Rattus norvegicus, UniProt P09483+P12390). The experiment in a line: Displacement of [3H]cytisine from alpha-4-beta-2 nAChR in rat cerebral cortex. The class given is tissue-based. In outline:
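Rat cerebral cortex membranes labelled with [³H]-cytisine, which marks α4β2* receptors. Compounds were tested for displacement up to 10 µM, with amines used as oxalate salts. Ki values were determined.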

Experiment [2] addresses T1, Neuronal acetylcholine receptor; alpha4/beta2. The experiment in a line: Displacement of [3H]epibatidine from alpha-4-beta-2 nAChR in rat cerebral cortex. The class given is tissue-based. In outline:
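Rat cerebral cortex was used in competition binding against [³H]-epibatidine, with amines tested as oxalate salts. Ki values were derived, and subtype selectivity was taken from comparison with Ki values obtained on the same tissue.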
(In general: Displacement assays read how much labelled ligand stays bound in the presence of the test substance.)

The target in experiment [3] is Neuronal acetylcholine receptor subunit alpha-7 (Rattus norvegicus, UniProt Q05941). Kind of experiment: Displacement of [3H]alpha-bungarotoxin from alpha-7 nAChR in rat cerebral cortex. The class given is tissue-based.
Neuronal acetylcholine receptor subunit alpha-7, sequence (Q05941 whole entry): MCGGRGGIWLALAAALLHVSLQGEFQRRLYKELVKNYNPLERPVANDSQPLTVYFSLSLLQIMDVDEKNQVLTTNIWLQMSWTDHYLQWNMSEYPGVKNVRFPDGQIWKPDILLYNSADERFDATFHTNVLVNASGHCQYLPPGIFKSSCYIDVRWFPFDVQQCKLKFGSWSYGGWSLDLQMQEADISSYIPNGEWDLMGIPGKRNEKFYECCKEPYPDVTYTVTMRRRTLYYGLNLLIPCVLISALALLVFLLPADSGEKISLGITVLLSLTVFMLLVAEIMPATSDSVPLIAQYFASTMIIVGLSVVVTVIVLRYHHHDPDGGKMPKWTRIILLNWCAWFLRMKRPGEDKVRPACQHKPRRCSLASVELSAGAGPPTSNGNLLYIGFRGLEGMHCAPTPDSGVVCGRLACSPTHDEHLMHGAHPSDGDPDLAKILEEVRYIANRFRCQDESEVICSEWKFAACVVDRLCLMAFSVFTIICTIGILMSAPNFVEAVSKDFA
A further experiment relates to Mus musculus. Kind of experiment: Analgesic activity in mouse at 5 mg/kg, ip by hot plate test […]. More on the design: dose 5 mg/kg. It counts as functional, organism-based. In outline:
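Mice were placed on a stainless steel surface held at 52.5 ± 0.1 °C, and dosing was i.p. at 5 mg/kg. Paw-licking latency (s) was timed by stopwatch before and 15, 30, 45 and 60 min after dosing. Mice with pretest scores below 12 or above 18 s were excluded, and the cutoff was 45 s. Ten mice per group; mean ± SEM.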
On the technique in general: In hot-plate and tail-flick tests a longer latency is read as antinociception.

Each structure is given as a SMILES string. pKi: −log10 of the molar value. Active and inactive are the calls of the source.

T1 sequence (P09483 whole entry): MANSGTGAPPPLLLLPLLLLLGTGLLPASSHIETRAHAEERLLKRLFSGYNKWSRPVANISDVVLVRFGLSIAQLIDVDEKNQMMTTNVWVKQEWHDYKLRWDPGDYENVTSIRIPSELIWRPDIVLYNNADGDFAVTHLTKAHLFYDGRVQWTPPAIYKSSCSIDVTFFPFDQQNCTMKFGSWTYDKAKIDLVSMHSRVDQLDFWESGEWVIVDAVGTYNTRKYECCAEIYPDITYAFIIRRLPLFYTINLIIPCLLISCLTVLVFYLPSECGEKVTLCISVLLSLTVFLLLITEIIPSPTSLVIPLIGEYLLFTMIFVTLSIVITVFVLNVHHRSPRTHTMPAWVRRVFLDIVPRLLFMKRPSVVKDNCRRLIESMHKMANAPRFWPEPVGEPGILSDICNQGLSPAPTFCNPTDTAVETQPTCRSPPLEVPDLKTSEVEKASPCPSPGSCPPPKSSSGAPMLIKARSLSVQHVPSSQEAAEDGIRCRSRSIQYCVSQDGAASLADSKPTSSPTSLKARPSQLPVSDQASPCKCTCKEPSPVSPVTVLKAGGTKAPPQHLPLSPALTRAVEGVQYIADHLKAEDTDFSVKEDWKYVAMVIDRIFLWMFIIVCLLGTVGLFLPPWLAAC
T1 sequence (P12390 whole entry): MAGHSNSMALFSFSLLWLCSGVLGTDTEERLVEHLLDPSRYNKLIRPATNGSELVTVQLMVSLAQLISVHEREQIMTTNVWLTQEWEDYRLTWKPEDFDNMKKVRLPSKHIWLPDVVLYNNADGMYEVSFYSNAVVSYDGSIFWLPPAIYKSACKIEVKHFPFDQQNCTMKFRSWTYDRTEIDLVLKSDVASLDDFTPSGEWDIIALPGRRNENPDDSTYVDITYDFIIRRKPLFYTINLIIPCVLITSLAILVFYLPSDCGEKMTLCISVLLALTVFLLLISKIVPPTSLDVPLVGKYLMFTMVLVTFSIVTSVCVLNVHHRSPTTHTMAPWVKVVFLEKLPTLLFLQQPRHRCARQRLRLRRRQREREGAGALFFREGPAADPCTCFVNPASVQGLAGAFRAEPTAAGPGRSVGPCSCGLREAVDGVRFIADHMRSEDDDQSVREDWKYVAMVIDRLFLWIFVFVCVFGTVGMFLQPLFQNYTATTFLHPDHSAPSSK

The pKi is the Ki on a negative log10 scale, so that one unit is a factor of ten. In the case of `CN1CCC[C@@H]1c1ccc2ncccc2c1`, the pKi was 5.71 in experiment [1], 5.68 in experiment [2] and 5.09 in experiment [3].

With `C[N+]1(C)CCC[C@@H]1c1ccc2ncccc2c1`, the results for the pKi in experiment [1], in experiment [2] and in experiment [3] were 6.66, 5.85 and 7.05, respectively.

Regarding `C[N+]1(C)CCC[C@H]1c1ccc2ncccc2c1`, the pKi in experiment [1] is 7.80; in experiment [2] it was 7.38; in experiment [3], 5.80. Besides, the result with Mus musculus was Active.

Consider `C[N+]1(C)CCCC1c1ccc2ncccc2c1` (racemic), for which the pKi in experiment [1] is 7.35. Moreover, the Activity entry with Mus musculus was “Dose-dependent effect”.

With `C[N+](C)(C)CCC#Cc1ccc2ncccc2c1`, the pKi in experiment [2] was 5.17; in experiment [3] it was 6.85.

With `CN1CCC[C@H]1c1ccc2ncccc2c1`, the figures for the pKi in experiment [1], in experiment [2] and in experiment [3] were 7.05, 6.91 and 4.38, respectively.

In turn, `CN1CCCC1c1ccc2ncccc2c1` (racemic) showed a pKi in experiment [1] of 6.88. For the same compound, in the experiment on Mus musculus, the Activity entry was “Dose-dependent effect”.

Values taken from ChEMBL document CHEMBL1148810, “Design, synthesis, and preliminary pharmacological evaluation of new quinoline derivatives as nicotinic ligands” (J Med Chem, 2007).
